Data from ChEMBL document CHEMBL1142364, “Investigation of the alkenyldiarylmethane non-nucleoside reverse transcriptase inhibitors as potential cAMP phosphodiesterase-4B2 inhibitors” (Bioorg Med Chem Lett, 2008).
Active and inactive are the calls of the source. No cut-off for these calls is given here.

Legend:
[1] = Cytotoxicity against human CEM-SS cells; format: cell-based
In short: (§1)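 Mock-infected CEM-SS or MT-4 cells run alongside the antiviral cultures; CC50 is the concentration causing death of 50% of the cells.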

[2] = system: Human immunodeficiency virus 1; experiment: Antiviral activity against HIV1 RF in CEM-SS cells assessed as inhibition of virus-induced cytopathic effect by XTT assay; format: functional, organism-based; conditions: Human immunodeficiency virus 1, RF
In short: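 CEM-SS cells infected with HIV-1 RF; XTT cytoprotection read-out; EC50 is the concentration that inhibits 50% of viral cytopathic effect.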

[3] = target: Human immunodeficiency virus type 1 reverse transcriptase (Human immunodeficiency virus 1, UniProt Q72547); experiment: Inhibition of HIV1 reverse transcriptase
In short: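 Recombinant HIV-1 RT, p66/51 heterodimer; polymerase activity measured with poly(rC).oligo(dG) as template primer.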

[4] = target: 3',5'-cyclic-AMP phosphodiesterase 4B (Homo sapiens) (UniProt Q07343); experiment: Inhibition of PDE4B2 expressed in COS7 cells assessed as cAMP hydrolysis at 100 uM; format: cell-based; conditions: COS-7
[5] = system: Human immunodeficiency virus 2; experiment: Antiviral activity against HIV2 ROD in MT4 cells assessed as inhibition of virus-induced cytopathic effect by MTT assay; format: functional, organism-based
In short: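 MT-4 cells infected with HIV-2 ROD; protection from cytopathic effect read by MTT assay; EC50 is the concentration blocking 50% of virus-induced cell killing.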

[6] = system: Human immunodeficiency virus 1; experiment: Antiviral activity against HIV1 3B in MT4 cells assessed as inhibition of virus-induced cytopathic effect by MTT assay; format: functional, organism-based; conditions: Human immunodeficiency virus 1, 3B
In short: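 Cytoprotection in MT-4 cells infected with HIV-1 IIIB, read by MTT assay; EC50 taken as the concentration giving 50% inhibition of viral cytopathic effect.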

[7] = Cytotoxicity against human MT4 cells; format: cell-based; in short: as §1

Sequence of 3',5'-cyclic-AMP phosphodiesterase 4B (Homo sapiens) (Q07343 whole entry): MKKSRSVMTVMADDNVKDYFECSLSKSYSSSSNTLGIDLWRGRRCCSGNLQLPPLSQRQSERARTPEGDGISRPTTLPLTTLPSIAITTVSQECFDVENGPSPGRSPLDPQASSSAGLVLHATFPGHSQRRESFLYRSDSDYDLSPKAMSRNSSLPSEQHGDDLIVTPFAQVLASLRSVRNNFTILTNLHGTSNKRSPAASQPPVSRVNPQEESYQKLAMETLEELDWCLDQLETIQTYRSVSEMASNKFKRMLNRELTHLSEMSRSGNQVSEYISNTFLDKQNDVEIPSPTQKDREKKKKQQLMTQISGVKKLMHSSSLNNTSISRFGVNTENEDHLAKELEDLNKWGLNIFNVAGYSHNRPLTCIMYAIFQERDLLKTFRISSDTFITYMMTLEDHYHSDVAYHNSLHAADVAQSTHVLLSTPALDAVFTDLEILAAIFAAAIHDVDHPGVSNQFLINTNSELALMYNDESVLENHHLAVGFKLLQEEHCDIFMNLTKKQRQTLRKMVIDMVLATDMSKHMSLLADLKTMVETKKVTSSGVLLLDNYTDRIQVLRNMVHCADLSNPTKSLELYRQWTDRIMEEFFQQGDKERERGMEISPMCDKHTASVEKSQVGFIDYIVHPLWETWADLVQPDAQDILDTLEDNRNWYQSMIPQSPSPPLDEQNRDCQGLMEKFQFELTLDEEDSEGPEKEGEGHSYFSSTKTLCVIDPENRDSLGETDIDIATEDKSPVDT

COC(=O)c1cc(C(=CCCCSC)c2cc(Cl)c(OC)c(C(=O)OC)c2)cc(Cl)c1OC
CC50 [1]: > 20 µM | EC50 [2]: 5.3 µM | IC50 [3]: > 100 µM | inhibition [4]: 20%

COC(=O)CCCC=C(c1cc(Br)c(OC)c(C(=O)OC)c1)c1cc(Br)c(OC)c(C(=O)OC)c1
EC50 [2]: 0.001 µM | inhibition [4]: 40% | Activity [5]: inactive

COC(=O)CCC/C=C(\c1cc(C)c(OC)c(C(=O)OC)c1)c1cc(C)c2oc(=O)n(C)c2c1
EC50 [2]: 0.03 µM | inhibition [4]: 72% | EC50 [6]: 0.09 µM | Activity [5]: inactive

COC(=O)c1cc(C(=CCCCc2ccccc2)c2cc(Br)c(OC)c(C(=O)OC)c2)cc(Br)c1OC
CC50 [1]: > 200 µM | IC50 [3]: > 100 µM | Activity [4]: inactive | CC50 [7]: > 198 µM | EC50 ([5]; Human immunodeficiency virus 2, ROD): 21 µM

COC(=O)CCCC=C(c1cc(C)c2oc(=O)n(C)c2c1)c1cc(C)c2oc(=O)n(C)c2c1
CC50 [1]: 31 µM | EC50 [2]: 0.62 µM | IC50 [3]: 0.5 µM | inhibition [4]: 71% | CC50 [7]: 33 µM | EC50 [6]: 0.22 µM | Activity [5]: inactive

Cc1ccnc2c1NC(=O)c1cccnc1N2C1CC1
Activity [5]: inactive

COc1ccc(C2CNC(=O)C2)cc1OC1CCCC1 (stereo not drawn)
inhibition [4]: 100%

CCCCCC=C(c1cc(Cl)c(OC)c(C(=O)OC)c1)c1cc(Cl)c(OC)c(C(=O)OC)c1
CC50 [1]: > 29 µM | EC50 [2]: 16 µM | Activity [4]: inactive
